Most compounds without a hit are left out; they make up all but 2% or so of the library.
PPC-1+TRAIL kill – compounds killing PPC-1 cancer cells with TRAIL present, primary screen, TRAIL potentiator project, ATPLite luminescence, uHTS | PPC-1 cells + TRAIL, ATPLite viability luminescence | 220,000 tested, 0.41% active | cell killing (% activity), % at 4 µM or 5 µM;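 active = cell killing above 50% in the first pass at 4 µM, then a duplicate retest at 5 µM averaging 50% or more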;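 also: plate controls were cells with TRAIL plus DMSO for no effect and medium-only wells lacking cells for full effect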
FLuc inhib CS – firefly luciferase enzyme inhibitors, primary screen, artefact control for luciferase-based inhibitor screens, biochemical, luminescence, ATPLite; 200,000 tested, 1.5% active; 10 min; inhibition, % at 10 µM;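 active = inhibition above about 50% when tested at 10 µM, limit read from the data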
Target sequence (P08659 whole entry, looked up): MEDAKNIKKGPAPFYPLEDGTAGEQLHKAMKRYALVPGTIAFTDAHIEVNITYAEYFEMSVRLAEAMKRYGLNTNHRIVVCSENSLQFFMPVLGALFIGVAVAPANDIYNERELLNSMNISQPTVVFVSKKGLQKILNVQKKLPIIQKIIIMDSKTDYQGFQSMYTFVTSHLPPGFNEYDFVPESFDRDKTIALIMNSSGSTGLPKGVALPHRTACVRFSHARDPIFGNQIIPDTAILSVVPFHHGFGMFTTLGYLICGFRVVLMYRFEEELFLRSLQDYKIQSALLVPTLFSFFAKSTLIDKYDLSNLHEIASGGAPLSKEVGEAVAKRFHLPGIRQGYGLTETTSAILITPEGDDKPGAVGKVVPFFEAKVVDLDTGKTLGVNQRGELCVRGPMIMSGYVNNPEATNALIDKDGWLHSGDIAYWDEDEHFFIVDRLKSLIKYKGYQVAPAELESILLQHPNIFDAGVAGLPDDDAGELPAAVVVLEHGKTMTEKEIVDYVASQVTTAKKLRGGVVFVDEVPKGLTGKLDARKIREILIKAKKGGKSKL
HSP90 inh – HSP90 inhibitors, primary screen, cell lysate, luminescence; inhibition, % at 5.6 µM; Rabbit reticulocyte lysate, luciferase refolding luminescence, 3 h; Heat shock protein HSP 90 (rabbit reticulocyte lysate; luciferase refolding); 290,000 tested, 0.91% active; AID 1789, 2009;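 active = inhibition above the screen-wide mean plus 3 SD, computed separately per campaign, cut at about 16% in these data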;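 also: 0% = DMSO wells and 100% = 60 µM geldanamycin wells; inhibitors lower the luminescence because luciferase stays unfolded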
FLuc stim CS – FLuc activators, initial screening, artefact control for FLuc-dependent activation tests, biochemical, ATPlite luminescence; ATPlite luciferase biochemical, 10 min; 0 = ATP-free wells, 1 = DMSO control; Luciferin 4-monooxygenase (Photinus pyralis), P08659; 200,000 tested, under 10 active; activation factor at 10 µM;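 active = luciferase activation factor, scaled between plate controls, of at least 2 with compound at 10 µM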
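Assay system – cell-free luciferase reagent · Medium – PBS-based ATP solution · Dosing – test compounds dosed from 2 mM stocks in 100% DMSO · Timing – 10 min, room temperature · Technique – light output (luminescence) · Measure – luminescence gain marking luciferase activators · Controls – No-ATP low control, compound-free enzyme-plus-ATP high control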
TRAIL sens C8 – viability loss with TRAIL in NB7+C8 cells, primary screen, TRAIL sensitizer project, cell-based, ATPlite luminescence; 360,000 tested, 1% active; inhibition (viability loss, TRAIL sensitization), % at 10 µM;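 active = compounds causing at least 50% loss of cell viability in the single-dose screen, relative to plate controls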
Numbers without * were called inactive.

For O=C(CCN1C(=O)/C(=C/c2cccs2)SC1=S)N1CCCCC1 the results were HSP90 inh 3 and TRAIL sens C8 38.
For Cc1cc(C)nc(Nc2nc(C(N)c3ccccc3)cs2)n1 (centres undefined) the results were TRAIL sens C8 28.
`COc1ccc(C(=O)NCCNc2ccccc2[N+](=O)[O-])cc1` gave PPC-1+TRAIL kill 48, FLuc inhib CS 62*, HSP90 inh 0, FLuc stim CS 0.4 and TRAIL sens C8 38.
`CCc1cc2ccccc2nc1SCC(=O)Nc1cc(OC)c(OC)cc1C(=O)O` gave PPC-1+TRAIL kill 19, FLuc inhib CS 3, HSP90 inh 3, FLuc stim CS 1 and TRAIL sens C8 11.
O=C(Nc1cccnc1N1CCOCC1)c1cc2ccccc2oc1=O was read as PPC-1+TRAIL kill -3, FLuc inhib CS 0, FLuc stim CS 1 and TRAIL sens C8 0.
Screening Cc1nnc(NC(=O)c2cc3ccccc3o2)s1 returned HSP90 inh -4 and TRAIL sens C8 42.
Screening CN(C)c1ccnc(Nc2ccccc2)c1C#N returned PPC-1+TRAIL kill 18, FLuc inhib CS 0, HSP90 inh -3, FLuc stim CS 1 and TRAIL sens C8 -12.
Nc1[nH]c(N=NC(=O)c2ccccc2)c2ccccc12 was read as PPC-1+TRAIL kill 27, FLuc inhib CS 61*, HSP90 inh 7, FLuc stim CS 0.4 and TRAIL sens C8 -1.
Screening O=C(NNc1ccccc1)/C(=C\c1cccnc1)NC(=O)c1ccccc1 returned PPC-1+TRAIL kill 0, HSP90 inh 8 and TRAIL sens C8 -6.
Cc1ccc(-c2nc3cc(C)ccc3o2)cc1 was read as PPC-1+TRAIL kill 31, FLuc inhib CS 92*, HSP90 inh 13, FLuc stim CS 0.1 and TRAIL sens C8 54*.
CSCC[C@@H](CO)NC(=O)[C@H]1O[C@@H](n2ccc(N)nc2=O)[C@H](O)[C@@H]1O was read as TRAIL sens C8 -4.
`CCCN1C(=O)/C(=C/c2ccccc2OCc2ccc(C(=O)O)cc2)NC1=S` gave PPC-1+TRAIL kill 15, FLuc inhib CS 72*, HSP90 inh -1, FLuc stim CS 0.3 and TRAIL sens C8 1.
Cc1cc(C)nc(NC(=O)/C=C/c2ccccc2Cl)n1 was read as PPC-1+TRAIL kill -1, FLuc inhib CS 13, HSP90 inh -2, FLuc stim CS 0.9 and TRAIL sens C8 8.
COc1ccc(OCC(=O)N/N=C(\C)c2ccc(-n3ccnc3)cc2)cc1 was read as PPC-1+TRAIL kill 38, FLuc inhib CS 57*, HSP90 inh 0, FLuc stim CS 0.4 and TRAIL sens C8 -5.
Screening Cn1c(N=Nc2ccccc2)nc2ccccc21 returned PPC-1+TRAIL kill 85*, FLuc inhib CS 95*, HSP90 inh 42*, FLuc stim CS 0 and TRAIL sens C8 93*.
CC(=O)Nc1ccc(-c2cc(-c3ccccc3)nc(-c3ccccc3)n2)cc1 was read as PPC-1+TRAIL kill 12, FLuc inhib CS 0, HSP90 inh -4, FLuc stim CS 1 and TRAIL sens C8 22.
Screening CCOc1ccc(/C=N/Nc2ccccn2)cc1OC returned PPC-1+TRAIL kill 14, FLuc inhib CS 58*, HSP90 inh 0, FLuc stim CS 0.4 and TRAIL sens C8 26.
`CCC(C)NC(=O)Nc1ccc(Br)cc1` (centres undefined) gave PPC-1+TRAIL kill 19, FLuc inhib CS 4, HSP90 inh -3, FLuc stim CS 1 and TRAIL sens C8 17.
CC1(C)CSC(=NCc2ccccc2)N1C(=O)c1cccc([N+](=O)[O-])c1 was read as PPC-1+TRAIL kill -13, FLuc inhib CS 0, HSP90 inh 2, FLuc stim CS 1 and TRAIL sens C8 -2.
For CC1(C(=O)Nc2ccccc2F)CCN1C(=O)Cc1ccc(-c2ccccc2)cc1 (centres undefined) the results were TRAIL sens C8 3.
For CC(=O)Nc1ccc(N/C=C/C(=O)c2ccc(Cl)cc2)cc1 the results were HSP90 inh 4 and TRAIL sens C8 13.
CC1(C)N=C(N)N=C(N)N1c1cccc(C#N)c1 was read as TRAIL sens C8 82*.
`O=[N+]([O-])c1ccc(N=Nc2c(O)[nH]c3ccc(F)cc23)cc1` gave HSP90 inh 1 and TRAIL sens C8 54*.
CC(C)(C)C(=O)Nc1ccc(C(=O)Nc2cccc(Oc3ccc(C(=O)O)c(C(=O)O)c3)c2)cc1 was read as HSP90 inh 2 and TRAIL sens C8 30.
Cc1c(C(=O)NCc2ccccc2)sc(=O)n1Cc1ccccc1F was read as TRAIL sens C8 0.
CCN(CC)S(=O)(=O)c1ccc(C)c(NC(=O)CSc2nc3ccc(C)cc3[nH]2)c1 was read as PPC-1+TRAIL kill 16, FLuc inhib CS -3, HSP90 inh -1, FLuc stim CS 1 and TRAIL sens C8 -1.
`CN(C)c1ccc(/C=C/C(=O)c2ccccc2O)cc1` gave PPC-1+TRAIL kill 14, FLuc inhib CS 66*, HSP90 inh 6, FLuc stim CS 0.3 and TRAIL sens C8 14.
Screening O=c1cc(-c2ccc(F)cc2)[nH][nH]1 returned PPC-1+TRAIL kill 16, FLuc inhib CS -5, HSP90 inh 17*, FLuc stim CS 1.1 and TRAIL sens C8 -9.
For Cc1ccc2cc(NC(=O)c3cccc(F)c3)ccc2n1 the results were PPC-1+TRAIL kill 5, HSP90 inh 5 and TRAIL sens C8 46*.
For C/C(=N/OC(=O)c1ccc(C)cc1)c1cccs1 the results were PPC-1+TRAIL kill 1, FLuc inhib CS 98*, HSP90 inh 2, FLuc stim CS 0 and TRAIL sens C8 7.
Screening CCN(c1ccccc1)S(=O)(=O)c1ccc(NC(=O)c2nc(S(C)(=O)=O)ncc2Cl)cc1 returned HSP90 inh 1 and TRAIL sens C8 91*.
`Nc1nc(N)c2c(ccc3c2ccn3Cc2cccc([N+](=O)[O-])c2)n1` gave TRAIL sens C8 97*.
For CC1=NN(c2ccccc2)C(=O)/C1=C/c1c(O)n(-c2ccc(F)cc2)[nH]c1=O the results were PPC-1+TRAIL kill 31, FLuc inhib CS 63*, HSP90 inh -2, FLuc stim CS 0.4 and TRAIL sens C8 33.
For CCOC(=O)C1(C)CCCN(C(=O)c2cc(F)ccc2C)C1 (centres undefined) the results were TRAIL sens C8 -46.
